Results on two compounds are retold here after ChEMBL document CHEMBL1152541, “Staurosporine tethered peptide ligands that target cAMP-dependent protein kinase (PKA): optimization and selectivity profiling” (Bioorg Med Chem, 2009).

*1 amine or outer side, *2 acyl side, *3 side chain or, on linkers, in order; H or OH if unused. Where a SMILES comes first, the peptide text is derived from it. Bridges are numbered along the chain shown (N, C = ends). [ ]: non-standard residue; d: D form. The star is where a group is joined. Staurosporine = CO[C@@H]1[C@H](N(C)*)C[C@H]2O[C@]1(C)n1c3ccccc3c3c4c(c5c6ccccc6n2c5c31)C(=O)NC4; Suc = O=C(CCC(=O)[*:2])[*:1]; Dap = NC[C@H](N)C(=O)O; βAla = NCCC(=O)O

Assay [1] has as its target T1, TGF-beta receptor type-1 (Homo sapiens) (UniProt P36897).
T1 sequence (whole entry): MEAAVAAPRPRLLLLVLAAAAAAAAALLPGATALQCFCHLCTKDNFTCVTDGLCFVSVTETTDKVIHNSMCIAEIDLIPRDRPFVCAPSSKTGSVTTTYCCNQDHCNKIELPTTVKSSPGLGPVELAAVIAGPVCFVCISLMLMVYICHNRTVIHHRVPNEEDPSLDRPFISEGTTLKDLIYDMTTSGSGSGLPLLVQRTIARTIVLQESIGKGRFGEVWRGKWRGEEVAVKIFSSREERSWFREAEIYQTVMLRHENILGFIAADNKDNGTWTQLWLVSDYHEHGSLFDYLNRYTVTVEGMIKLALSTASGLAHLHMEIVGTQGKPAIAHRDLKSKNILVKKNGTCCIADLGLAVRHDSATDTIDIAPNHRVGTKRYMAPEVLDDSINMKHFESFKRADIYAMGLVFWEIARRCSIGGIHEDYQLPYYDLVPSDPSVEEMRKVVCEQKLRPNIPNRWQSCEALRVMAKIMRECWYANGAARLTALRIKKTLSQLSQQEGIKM
In words: Binding affinity to human TGFBR1 at 200 nM by cell-based competition binding assay relative to control in presence of DTT.

Assay [2] concerns the target Mitogen-activated protein kinase kinase kinase 4 (Homo sapiens) (UniProt Q9Y6R4). The experiment in a line: Binding affinity to human MAP3K4 at 200 nM by cell-based competition binding assay relative to control in presence of DTT. The gist of the method: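 Competition binding screen (Ambit) across a panel of 90 kinases, scoring test ligand displacement of each kinase's binding relative to control. The screen ran under reducing conditions with 7.5 mM DTT.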

The target in assay [3] is Mitogen-activated protein kinase kinase kinase 9 (Homo sapiens) (UniProt P80192). In words: Binding affinity to human MLK1 at 200 nM by cell-based competition binding assay relative to control in presence of DTT.
Chain of Mitogen-activated protein kinase kinase kinase 9 (Homo sapiens) (P80192 whole entry, looked up): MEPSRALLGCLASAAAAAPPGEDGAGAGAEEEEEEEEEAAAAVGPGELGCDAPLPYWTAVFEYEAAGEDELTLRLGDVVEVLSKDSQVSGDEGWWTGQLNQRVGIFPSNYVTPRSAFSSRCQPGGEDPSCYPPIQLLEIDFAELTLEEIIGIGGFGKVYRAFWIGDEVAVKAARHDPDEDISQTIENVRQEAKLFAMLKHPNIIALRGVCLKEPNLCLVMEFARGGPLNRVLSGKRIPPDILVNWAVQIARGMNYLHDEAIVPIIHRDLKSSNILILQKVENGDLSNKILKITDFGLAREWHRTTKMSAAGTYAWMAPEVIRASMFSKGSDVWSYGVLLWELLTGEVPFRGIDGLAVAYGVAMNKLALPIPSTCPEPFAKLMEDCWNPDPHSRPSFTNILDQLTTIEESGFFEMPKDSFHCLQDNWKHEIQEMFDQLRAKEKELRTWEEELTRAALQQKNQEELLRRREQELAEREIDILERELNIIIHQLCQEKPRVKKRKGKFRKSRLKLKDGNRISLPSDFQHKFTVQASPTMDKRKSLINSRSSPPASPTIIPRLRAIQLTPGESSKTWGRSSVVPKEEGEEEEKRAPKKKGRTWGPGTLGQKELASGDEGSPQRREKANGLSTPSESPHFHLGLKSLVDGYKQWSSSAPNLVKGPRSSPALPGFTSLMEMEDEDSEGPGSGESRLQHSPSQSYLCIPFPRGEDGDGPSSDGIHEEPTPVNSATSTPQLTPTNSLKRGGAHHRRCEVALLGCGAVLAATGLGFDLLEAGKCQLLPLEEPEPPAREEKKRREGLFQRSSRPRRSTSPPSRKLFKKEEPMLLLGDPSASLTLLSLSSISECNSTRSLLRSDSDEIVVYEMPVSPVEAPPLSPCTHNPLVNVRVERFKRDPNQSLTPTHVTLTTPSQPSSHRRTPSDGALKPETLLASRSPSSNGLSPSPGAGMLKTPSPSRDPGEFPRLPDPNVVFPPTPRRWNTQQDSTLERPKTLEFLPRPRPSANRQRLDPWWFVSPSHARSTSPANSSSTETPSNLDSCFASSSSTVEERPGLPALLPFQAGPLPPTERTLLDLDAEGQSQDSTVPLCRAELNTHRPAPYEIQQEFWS
Assay [4] concerns the target Ephrin type-A receptor 2 (Homo sapiens) (UniProt P29317). The experiment in a line: Binding affinity to human EPHA2 at 50 nM by cell-based competition binding assay relative to control in presence of DTT. The gist of the method: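 Commercial (Ambit) competitive kinase-binding panel of 90 kinases measured the binding profile. Run under reducing conditions of 7.5 mM DTT. Binding is expressed relative to control.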

Assay [5] addresses MAP kinase-interacting serine/threonine-protein kinase 1 (Homo sapiens) (UniProt Q9BUB5). In words: Binding affinity to human MKNK1 at 50 nM by cell-based competition binding assay relative to control in presence of DTT.
For assay [6], the target named is Atypical kinase COQ8A, mitochondrial (Homo sapiens) (UniProt Q8NI60). In words: Binding affinity to human ADCK3 at 50 nM by cell-based competition binding assay relative to control in presence of DTT. The gist of the method:
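Kinase binding profiling ran on a commercial (Ambit) competitive binding screen against a panel of 90 kinases. The screen used reducing conditions with 7.5 mM DTT. To withstand the DTT, the bivalent ligand was tested as its amide isostere, with the disulfide replaced. A staurosporine derivative carrying a 3 β-alanine linker was run as the reference compound.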

The target in assay [7] is Ribosomal protein S6 kinase alpha-3 (Homo sapiens) (UniProt P51812). The experiment in a line: Binding affinity to human RPS6KA3 kinase domain 1 at 50 nM by cell-based competition binding assay relative to control in presence of DTT.
Chain of Ribosomal protein S6 kinase alpha-3 (Homo sapiens) (P51812 whole entry, the tested form may be a part): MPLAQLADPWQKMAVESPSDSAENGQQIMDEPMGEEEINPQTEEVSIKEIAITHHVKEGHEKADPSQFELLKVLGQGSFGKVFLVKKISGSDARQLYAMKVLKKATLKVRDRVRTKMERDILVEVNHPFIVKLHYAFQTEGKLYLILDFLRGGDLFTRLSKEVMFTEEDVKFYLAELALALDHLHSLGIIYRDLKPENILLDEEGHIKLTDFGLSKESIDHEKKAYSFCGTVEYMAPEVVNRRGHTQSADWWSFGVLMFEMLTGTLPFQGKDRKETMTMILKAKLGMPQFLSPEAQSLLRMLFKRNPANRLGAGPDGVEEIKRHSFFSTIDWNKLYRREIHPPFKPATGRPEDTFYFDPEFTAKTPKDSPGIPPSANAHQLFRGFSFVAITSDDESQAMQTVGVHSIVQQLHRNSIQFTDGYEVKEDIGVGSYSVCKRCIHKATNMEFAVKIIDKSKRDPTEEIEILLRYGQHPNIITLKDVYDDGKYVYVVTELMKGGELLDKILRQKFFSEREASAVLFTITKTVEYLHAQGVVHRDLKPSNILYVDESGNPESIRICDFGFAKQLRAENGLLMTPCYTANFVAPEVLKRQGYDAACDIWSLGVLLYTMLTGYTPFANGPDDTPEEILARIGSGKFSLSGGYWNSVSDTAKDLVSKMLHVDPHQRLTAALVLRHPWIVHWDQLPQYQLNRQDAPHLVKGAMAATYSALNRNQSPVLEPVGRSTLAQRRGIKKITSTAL
The target of assay [8] is T2, Testis-specific serine/threonine-protein kinase 1 (Homo sapiens) (UniProt Q9BXA7).
T2 sequence (whole entry): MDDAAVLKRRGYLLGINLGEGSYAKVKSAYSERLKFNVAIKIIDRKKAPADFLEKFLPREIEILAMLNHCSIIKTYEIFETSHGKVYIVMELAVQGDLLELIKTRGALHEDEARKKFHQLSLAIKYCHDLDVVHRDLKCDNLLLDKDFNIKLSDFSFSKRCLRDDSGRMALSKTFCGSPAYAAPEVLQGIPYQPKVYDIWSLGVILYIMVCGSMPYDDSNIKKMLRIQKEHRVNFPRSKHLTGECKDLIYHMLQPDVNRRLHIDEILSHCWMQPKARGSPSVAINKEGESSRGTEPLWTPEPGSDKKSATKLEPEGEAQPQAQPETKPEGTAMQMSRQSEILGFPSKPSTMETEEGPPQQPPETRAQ
The experiment in a line: Binding affinity to human TSSK1 at 50 nM by cell-based competition binding assay relative to control in presence of DTT.

Chain of Ephrin type-A receptor 2 (Homo sapiens) (P29317 whole entry): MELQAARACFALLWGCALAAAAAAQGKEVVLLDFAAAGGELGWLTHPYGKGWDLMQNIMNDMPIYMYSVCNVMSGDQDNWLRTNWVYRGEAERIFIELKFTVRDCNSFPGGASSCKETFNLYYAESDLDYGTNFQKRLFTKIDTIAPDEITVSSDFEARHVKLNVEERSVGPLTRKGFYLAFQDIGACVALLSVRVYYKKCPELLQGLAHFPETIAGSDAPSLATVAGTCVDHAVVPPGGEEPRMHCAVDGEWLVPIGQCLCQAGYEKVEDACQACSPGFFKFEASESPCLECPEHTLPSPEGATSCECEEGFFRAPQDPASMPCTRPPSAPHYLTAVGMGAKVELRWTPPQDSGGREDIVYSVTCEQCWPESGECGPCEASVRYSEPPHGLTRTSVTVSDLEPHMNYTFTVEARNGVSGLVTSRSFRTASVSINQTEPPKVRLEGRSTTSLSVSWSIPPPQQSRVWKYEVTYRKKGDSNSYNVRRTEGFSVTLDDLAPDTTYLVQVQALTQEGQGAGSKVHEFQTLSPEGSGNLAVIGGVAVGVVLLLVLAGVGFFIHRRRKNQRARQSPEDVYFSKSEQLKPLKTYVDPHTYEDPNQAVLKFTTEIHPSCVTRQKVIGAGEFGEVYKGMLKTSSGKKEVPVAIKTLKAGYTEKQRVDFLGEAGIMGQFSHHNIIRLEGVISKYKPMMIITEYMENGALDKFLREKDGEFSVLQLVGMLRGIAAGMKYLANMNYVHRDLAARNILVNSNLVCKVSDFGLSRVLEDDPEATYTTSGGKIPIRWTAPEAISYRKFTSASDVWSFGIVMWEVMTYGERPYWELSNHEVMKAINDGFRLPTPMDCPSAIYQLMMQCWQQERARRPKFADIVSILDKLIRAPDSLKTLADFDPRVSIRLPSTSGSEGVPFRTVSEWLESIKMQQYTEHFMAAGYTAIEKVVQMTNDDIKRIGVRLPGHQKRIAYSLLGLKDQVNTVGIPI
Chain of Mitogen-activated protein kinase kinase kinase 4 (Homo sapiens) (Q9Y6R4 whole entry): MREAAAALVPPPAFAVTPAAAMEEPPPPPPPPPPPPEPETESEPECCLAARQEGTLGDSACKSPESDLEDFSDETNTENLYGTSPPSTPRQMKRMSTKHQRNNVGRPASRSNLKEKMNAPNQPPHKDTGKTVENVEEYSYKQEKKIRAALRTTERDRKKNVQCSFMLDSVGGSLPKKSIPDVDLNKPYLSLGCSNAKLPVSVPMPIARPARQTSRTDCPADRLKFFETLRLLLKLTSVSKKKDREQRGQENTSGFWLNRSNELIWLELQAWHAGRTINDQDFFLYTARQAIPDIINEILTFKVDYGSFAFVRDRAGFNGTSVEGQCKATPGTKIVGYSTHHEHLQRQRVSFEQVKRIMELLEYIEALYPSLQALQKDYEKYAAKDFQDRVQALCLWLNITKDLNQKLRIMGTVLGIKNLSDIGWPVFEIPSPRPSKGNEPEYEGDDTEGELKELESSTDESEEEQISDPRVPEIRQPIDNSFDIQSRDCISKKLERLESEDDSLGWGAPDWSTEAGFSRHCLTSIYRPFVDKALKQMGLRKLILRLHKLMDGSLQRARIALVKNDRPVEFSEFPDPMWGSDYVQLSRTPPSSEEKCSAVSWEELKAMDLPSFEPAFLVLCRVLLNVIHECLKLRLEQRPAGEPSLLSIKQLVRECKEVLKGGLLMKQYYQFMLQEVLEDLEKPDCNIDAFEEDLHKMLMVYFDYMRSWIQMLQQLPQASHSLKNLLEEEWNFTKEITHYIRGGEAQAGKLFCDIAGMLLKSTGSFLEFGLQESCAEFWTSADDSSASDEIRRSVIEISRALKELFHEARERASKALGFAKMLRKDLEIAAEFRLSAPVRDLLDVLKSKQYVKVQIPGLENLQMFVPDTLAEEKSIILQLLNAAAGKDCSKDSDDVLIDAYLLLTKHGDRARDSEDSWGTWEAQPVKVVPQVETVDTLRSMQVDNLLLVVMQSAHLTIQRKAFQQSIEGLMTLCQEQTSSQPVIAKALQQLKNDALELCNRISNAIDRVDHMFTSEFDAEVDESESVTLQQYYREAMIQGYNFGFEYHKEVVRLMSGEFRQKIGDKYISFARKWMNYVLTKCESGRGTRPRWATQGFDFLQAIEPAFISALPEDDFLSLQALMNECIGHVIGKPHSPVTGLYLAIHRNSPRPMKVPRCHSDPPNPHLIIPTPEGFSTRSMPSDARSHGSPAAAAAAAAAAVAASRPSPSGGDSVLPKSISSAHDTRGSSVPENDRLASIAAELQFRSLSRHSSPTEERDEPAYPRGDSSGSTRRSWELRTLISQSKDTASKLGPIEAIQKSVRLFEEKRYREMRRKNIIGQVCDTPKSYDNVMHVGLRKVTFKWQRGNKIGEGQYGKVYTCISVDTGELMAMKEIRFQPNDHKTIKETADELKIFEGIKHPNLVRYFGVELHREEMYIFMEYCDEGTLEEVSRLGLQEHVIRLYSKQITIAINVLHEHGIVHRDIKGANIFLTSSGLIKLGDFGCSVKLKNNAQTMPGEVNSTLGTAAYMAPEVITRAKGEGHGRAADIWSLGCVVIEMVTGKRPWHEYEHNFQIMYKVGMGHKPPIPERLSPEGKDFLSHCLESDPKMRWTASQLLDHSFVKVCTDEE
Chain of Atypical kinase COQ8A, mitochondrial (Homo sapiens) (Q8NI60 163-647 limits assumed): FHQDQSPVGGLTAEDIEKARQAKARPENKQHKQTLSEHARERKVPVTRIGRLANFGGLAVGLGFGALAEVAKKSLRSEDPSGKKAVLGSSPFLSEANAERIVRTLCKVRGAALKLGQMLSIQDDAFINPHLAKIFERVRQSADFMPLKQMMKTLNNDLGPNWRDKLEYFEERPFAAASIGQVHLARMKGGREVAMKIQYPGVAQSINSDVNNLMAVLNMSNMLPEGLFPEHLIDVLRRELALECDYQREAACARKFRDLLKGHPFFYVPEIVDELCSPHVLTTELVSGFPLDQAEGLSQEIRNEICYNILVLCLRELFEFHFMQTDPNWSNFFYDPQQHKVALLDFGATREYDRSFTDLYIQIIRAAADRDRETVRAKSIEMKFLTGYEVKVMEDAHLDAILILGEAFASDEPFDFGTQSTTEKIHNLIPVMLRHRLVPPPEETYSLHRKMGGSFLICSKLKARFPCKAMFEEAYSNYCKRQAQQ

Consider `CO[C@@H]1[C@H](N(C)C(=O)CCC(=O)NCCC(=O)NCCC(=O)NCCC(=O)NCCC(=O)NCCC(=O)NCCC(=O)NCCC(=O)N[C@H]2CSSC[C@@H](C(=O)NCC(N)=O)NC(=O)CNC(=O)[C@H](Cc3ccccc3)NC(=O)[C@H](C(C)C)NC(=O)[C@H](CCCNC(=N)N)NC(=O)[C@H](Cc3ccccc3)NC(=O)[C@H](C(C)C)NC2=O)C[C@H]2O[C@]1(C)n1c3ccccc3c3c4c(c5c6ccccc6n2c5c31)C(=O)NC4` ({Staurosporine-Suc-βAla-βAla-βAla-βAla-βAla-βAla-βAla}-CVFRVFGCG-NH2; disulfide 1-8), for which the values for the Activity in assay [1], in assay [2] and in assay [3] were 100%, 94% and 0.65%, respectively.
For the compound `CO[C@@H]1[C@H](N(C)C(=O)CCC(=O)NCCC(=O)NCCC(=O)NCCC(=O)NCCC(=O)NCCC(=O)NCCC(=O)NCCC(=O)N[C@H]2CNC(=O)C[C@@H](C(N)=O)NC(=O)CNC(=O)[C@H](Cc3ccccc3)NC(=O)[C@H](C(C)C)NC(=O)[C@H](CCCNC(=N)N)NC(=O)[C@H](Cc3ccccc3)NC(=O)[C@H](C(C)C)NC2=O)C[C@H]2O[C@]1(C)n1c3ccccc3c3c4c(c5c6ccccc6n2c5c31)C(=O)NC4` ({Staurosporine-Suc-βAla-βAla-βAla-βAla-βAla-βAla-βAla}-[Dap]VFRVFGD-NH2; lactam 1-8), the Activity amounted to 99% in assay [4]; 100% in assay [5]; 91% in assay [6]; 100% in assay [7]; 100% in assay [8].
